ChEMBL document CHEMBL1687827, “Profiling the Aspergillus fumigatus proteome in response to caspofungin” (2011)
Active and inactive are the calls of the source. The calls are words filed in the database; no cut-off is given here.

Tests used:
[1] = system: Aspergillus fumigatus; assay: Induction of change in cytosolic small ribosomal subunit S4, putative gene expression in drug-susceptible Aspergillus fumigatus KU80 delta-akuB at 0.12 ug/ml after 24 hrs in YPD medium by microarray analysis relative to control; format: functional
How it was run: (§1)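 Mycelia grown in YPD ± 0.12 μg/ml caspofungin (1 × 10⁵ conidia/ml, 37°C, shaking) and harvested at 24 or 48 h. Total RNA extracted, DNase-treated and quality-checked; 2 μg labelled per TIGR SOP M007 and hybridized to whole-genome arrays. Three independent experiments with dye flip (6 replicates); drug vs untreated fold change.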

[2] = system: Aspergillus fumigatus; assay: Antifungal activity against drug-resistant Aspergillus fumigatus EMFR-S678P assessed as change in hyphal morphology by YPD medium; format: functional; conditions: read-out: MEC
How it was run: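 CLSI M38-A2 broth microdilution, run in triplicate in RPMI or YPD medium as the line specifies. Caspofungin was dissolved in sterile water. The minimum effective concentration (MEC) was the lowest concentration giving a significant change in hyphal morphology visible to the eye.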

[3] = system: Aspergillus fumigatus; assay: Induction of change in mitochondrial hypoxia responsive domain protein level in iTRAQ-118 labelled cell wall fraction of drug-resistant Aspergillus fumigatus EMFR-S678P at 0.12 ug/ml after 48 hrs in YPD medium by MS (MS/MS) analysis relative to control; format: functional
How it was run: (§2)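 Conidia at 1 × 10⁵/ml were grown at 37°C, shaking at 225 rpm, in YPD with or without 0.12 μg/ml caspofungin for 24 or 48 h. The culture filtrate was kept as the secreted fraction. Mycelia were lysed by French press in HEPES/glycerol/EDTA/PMSF/DTT buffer, and the 5,000 × g pellet was washed to give CW/PM. Proteins were reduced, alkylated and trypsin-digested at 37°C overnight, then iTRAQ-labelled and run by 2D LC-MS/MS. Ratios are the median of unique-peptide ratios, median-normalized, versus the no-drug control.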

[4] = system: Aspergillus fumigatus; assay: Induction of change in ribosomal protein L27a protein level in iTRAQ114 labelled cell wall fraction of drug-susceptible Aspergillus fumigatus KU80 delta-akuB at 0.12 ug/ml after 24 hrs in YPD medium by MS (MS/MS) analysis relative to control; format: functional
[5] = system: Aspergillus fumigatus; assay: Induction of change in tripeptidyl-peptidase (TppA), putative protein level in iTRAQ-116 labelled secreted fraction of drug-susceptible Aspergillus fumigatus KU80 delta-akuB at 0.12 ug/ml after 48 hrs in YPD medium by MS (MS/MS) analysis relative to control; format: functional
How it was run: (§3)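 Conidia (1 × 10⁵/ml) grown in YPD, 37°C, 225 rpm, ± 0.12 μg/ml caspofungin; filtrate taken as secreted fraction, French-press lysate 5,000 × g pellet as cell wall/plasma membrane. Trypsin digests 8-plex iTRAQ-labelled (drug-free channels as references), pooled, 2D-chromatography, MS/MS. Median-normalized; protein ratio = median of unique-peptide ratios, log2 normalized.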

[6] = system: Aspergillus fumigatus; assay: Induction of change in cobalamin-independent methionine synthase MetH/D protein level in iTRAQ-116 labelled secreted fraction of drug-resistant Aspergillus fumigatus EMFR-S678P at 0.12 ug/ml after 48 hrs in YPD medium by MS (MS/MS) analysis relative to control; format: functional; how it was run: as §2
[7] = system: Aspergillus fumigatus; assay: Induction of change in BYS1 domain protein, putative protein level in iTRAQ-118 labelled cell wall fraction of drug-resistant Aspergillus fumigatus EMFR-S678P at 0.12 ug/ml after 24 hrs in YPD medium by MS (MS/MS) analysis relative to control; format: functional, organism-based; how it was run: as §2
[8] = system: Aspergillus fumigatus; assay: Induction of change in Mitochondrial hypoxia-responsive domain protein level in iTRAQ-116 labelled cell wall fraction of drug-resistant Aspergillus fumigatus EMFR-S678P at 0.12 ug/ml after 24 hrs in YPD medium by MS (MS/MS) analysis relative to control; format: functional, organism-based; how it was run: as §2
[9] = system: Aspergillus fumigatus; assay: Induction of change in 14-alpha sterol demethylase Cyp51A protein level in iTRAQ-118 labelled cell wall fraction of drug-resistant Aspergillus fumigatus EMFR-S678P at 0.12 ug/ml after 48 hrs in YPD medium by MS (MS/MS) analysis relative to control; format: functional; how it was run: as §2
[10] = system: Aspergillus fumigatus; assay: Induction of change in ATP citrate lyase, subunit 1, putative protein level in iTRAQ114 labelled secreted fraction of drug-resistant Aspergillus fumigatus EMFR-S678P at 0.12 ug/ml after 24 hrs in YPD medium by MS (MS/MS) analysis relative to control; format: functional; how it was run: as §2
[11] = system: Aspergillus fumigatus; assay: Induction of change in conserved hypothetical gene expression in drug-susceptible Aspergillus fumigatus KU80 delta-akuB at 0.12 ug/ml after 24 hrs in YPD medium by microarray analysis relative to control; format: functional; how it was run: as §1
[12] = system: Aspergillus fumigatus; assay: Induction of change in ribosomal protein L27a gene expression in drug-susceptible Aspergillus fumigatus KU80 delta-akuB at 0.12 ug/ml after 24 hrs in YPD medium by microarray analysis relative to control; format: functional
How it was run: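 Mycelia grown from 1 × 10⁵ conidia/ml in YPD at 37°C, 225 rpm, with or without 0.12 μg/ml caspofungin. Total RNA extracted, DNase-treated; 2 μg labelled per TIGR SOP M007 for whole-genome array hybridization. Three independent experiments with dye flip (6 replicates); >2-fold change deemed significant.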

[13] = system: Aspergillus fumigatus; assay: Induction of change in 60S ribosomal protein L10 protein level in iTRAQ-118 labelled cell wall fraction of drug-susceptible Aspergillus fumigatus KU80 delta-akuB at 0.12 ug/ml after 24 hrs in YPD medium by MS (MS/MS) analysis relative to control; format: functional
How it was run: (§4)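 Conidia at 1 × 10⁵/ml grown shaking at 37°C in YPD with or without 0.12 μg/ml caspofungin; mycelia filtered at 24 or 48 h. Secreted fraction taken from the filtrate; cell wall/plasma membrane pellet recovered after French-press lysis and a 5,000 × g spin. Proteins trypsin-digested and iTRAQ-labelled, drug vs no-drug channels at each time, then 2D LC-MS/MS. Protein ratio is the median of ratios from uniquely assigned peptides after median normalization.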

[14] = system: Aspergillus fumigatus; assay: Induction of change in L-PSP endoribonuclease family protein (Hmf1), putative gene expression in drug-susceptible Aspergillus fumigatus KU80 delta-akuB at 0.12 ug/ml after 48 hrs in YPD medium by microarray analysis relative to control; format: functional; how it was run: as §1
[15] = system: Aspergillus fumigatus; assay: Induction of change in pyruvate decarboxylase PdcA, putative protein level in iTRAQ-118 labelled cell wall fraction of drug-resistant Aspergillus fumigatus EMFR-S678P at 0.12 ug/ml after 24 hrs in YPD medium by MS (MS/MS) analysis relative to control; format: functional, organism-based; how it was run: as §2
[16] = system: Aspergillus fumigatus; assay: Induction of change in 60s ribosomal protein l2 gene expression in drug-susceptible Aspergillus fumigatus KU80 delta-akuB at 0.12 ug/ml after 24 hrs in YPD medium by microarray analysis relative to control; format: functional; how it was run: as §1
[17] = system: Aspergillus fumigatus; assay: Induction of change in IgE-binding protein level in iTRAQ-116 labelled secreted fraction of drug-susceptible Aspergillus fumigatus KU80 delta-akuB at 0.12 ug/ml after 48 hrs in YPD medium by MS (MS/MS) analysis relative to control; format: functional; how it was run: as §4
[18] = system: Aspergillus fumigatus; assay: Induction of change in translation elongation factor eEF-3, putative protein level in iTRAQ-118 labelled cell wall fraction of drug-susceptible Aspergillus fumigatus KU80 delta-akuB at 0.12 ug/ml after 24 hrs in YPD medium by MS (MS/MS) analysis relative to control; format: functional; how it was run: as §3

CC[C@H](C)C[C@H](C)CCCCCCCCC(=O)N[C@H]1C[C@@H](O)[C@@H](NCCN)NC(=O)[C@@H]2[C@@H](O)CCN2C(=O)[C@H]([C@H](O)CCN)NC(=O)[C@H]([C@H](O)[C@@H](O)c2ccc(O)cc2)NC(=O)[C@@H]2C[C@@H](O)CN2C(=O)[C@H]([C@@H](C)O)NC1=O [CASPOFUNGIN]
fold change (FC) [1]: 3.8 | minimal effective concentration [2]: > 16 µg/mL | fold change (FC) [3]: 1.07 | fold change (FC) [4]: 1.9 | fold change (FC) [5]: 3.2 | fold change (FC) [6]: -1.15 | Activity [7]: inactive | Activity [8]: inactive | fold change (FC) [9]: 1.07 | fold change (FC) [10]: -1.07 | fold change (FC) [11]: 15.2 | fold change (FC) [12]: 3.6 | fold change (FC) [13]: 2.3 | fold change (FC) [14]: -2.3 | Activity [15]: inactive | fold change (FC) [16]: 3.9 | fold change (FC) [17]: -1 | fold change (FC) [18]: 2.1
